ChEMBL document CHEMBL1122798, “Trypanocidal 1,3-arylene diketone bis(guanylhydrazone)s. Structure-activity relationships among substituted and heterocyclic analogues” (1984)

Tests used:
Type in all cases: functional
Mus musculus [1] = experiment: Compound was tested for Trypanocidal Activity in mice at 15 mg/kg; 9/10
Mus musculus [2] = experiment: Compound was tested for Trypanocidal Activity in mice at 2.5 mg/kg; 15/30
Mus musculus [3] = experiment: Compound was tested for Trypanocidal Activity in mice at 1.0 mg/kg; 0/10
Mus musculus [4] = experiment: Compound was tested for Trypanocidal Activity in mice at 25 mg/kg; toxic deaths; 8/10
Mus musculus [5] = experiment: Compound was tested for Trypanocidal Activity in mice at 1.5 mg/kg; 3/30
Mus musculus [6] = experiment: Compound was tested for Trypanocidal Activity in mice at 10 mg/kg; 10/10
Mus musculus [7] = experiment: Compound was tested for Trypanocidal Activity in mice at 40 mg/kg; 0/5
Mus musculus [8] = experiment: Compound was tested for Trypanocidal Activity in mice at 6 mg/kg; 9/10
Mus musculus [9] = experiment: Compound was tested for Trypanocidal Activity in mice at 4 mg/kg; 22/30
Mus musculus [10] = experiment: Compound was tested for Trypanocidal Activity in mice at 100 mg/kg; 0/5
Mus musculus [11] = experiment: Compound was tested for Trypanocidal Activity in mice at 15 mg/kg; 0/5
Mus musculus [12] = experiment: Compound was tested ffor Trypanocidal Activity in mice at 500 mg/kg; 0/5
Mus musculus [13] = experiment: Compound was tested for Trypanocidal Activity in mice at 15 mg/kg; 4/15
Mus musculus [14] = experiment: Compound was tested for Trypanocidal Activity in mice at 25 mg/kg; 10/15
Mus musculus [15] = experiment: Compound was tested for Trypanocidal Activity in mice at 10 mg/kg; 0/5
Mus musculus [16] = experiment: Compound was tested for Trypanocidal Activity in mice at 40 mg/kg; 5/5
Mus musculus [17] = experiment: Compound was tested for Trypanocidal Activity in mice at 60 mg/kg; 0/5
Mus musculus [18] = species: Mus musculus; experiment: Effective dose against Trypanosoma brucei infection in mice
Outline: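 Female Swiss-Webster mice (20–25 g) were infected ip with 5×10^4 T. brucei EATRO 110 organisms in fresh mouse blood diluted with minimum essential medium. Groups of 5 or 10 received a single ip dose in normal saline (solution or milled suspension, 20 μL/g) 6 h post-infection. Deaths within 72 h were scored as toxic. Survivors aparasitemic at 28 days (tail-blood wet films, phase contrast) counted as cures. ED50 was computed by Bliss/Litchfield–Wilcoxon, excluding toxic dosages.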

Mus musculus [19] = experiment: Compound was tested for Trypanocidal Activity in mice at 15 mg/kg; 10/10
Mus musculus [20] = experiment: Compound was tested for Trypanocidal Activity in mice at 2.5 mg/kg; 21/35
Mus musculus [21] = experiment: Compound was tested for Trypanocidal Activity in mice at 25 mg/kg; 10/10
Mus musculus [22] = experiment: Compound was tested for Trypanocidal Activity in mice at 1.5 mg/kg; 2/25
Mus musculus [23] = experiment: Compound was tested for Trypanocidal Activity in mice at 4 mg/kg; 20/30
Mus musculus [24] = experiment: Compound was tested for Trypanocidal Activity in mice at 6 mg/kg; 26/30
Mus musculus [25] = experiment: Compound was tested for Trypanocidal Activity in mice at 40 mg/kg; toxic deaths; 1/5
Mus musculus [26] = experiment: Compound was tested for Trypanocidal Activity in mice at 10 mg/kg; 19/20

Structure (SMILES): CC(=O)Nc1cc(/C(C)=N/NC(=N)N)cc(/C(C)=N/NC(=N)N)c1.Cl
- Cures/total (Mus musculus [1]): 9
- Cures/total (Mus musculus [2]): 15
- Cures/total (Mus musculus [3]): 0
- Cures/total (Mus musculus [4]): 8
- Cures/total (Mus musculus [5]): 3
- Cures/total (Mus musculus [6]): 10
- Cures/total (Mus musculus [7]): 0
- Cures/total (Mus musculus [8]): 9
- Cures/total (Mus musculus [9]): 22

Structure (SMILES): C/C(=N\NC(=N)N)c1cc(/C(C)=N/NC(=N)N)c(O)cc1O.Cl
- Cures/total (Mus musculus [10]): 0
- Cures/total (Mus musculus [11]): 0
- Cures/total (Mus musculus [12]): 0
- Cures/total (Mus musculus [7]): 0

Structure (SMILES): C/C(=N\NC(=N)N)c1ccc([N+](=O)[O-])c(/C(C)=N/NC(=N)N)c1.Cl
- Cures/total (Mus musculus [13]): 4
- Cures/total (Mus musculus [14]): 10
- Cures/total (Mus musculus [15]): 0
- Cures/total (Mus musculus [16]): 5
- Cures/total (Mus musculus [17]): 0
- ED50 (Mus musculus [18]): 20 mg/kg

Structure (SMILES): C/C(=N\NC(=N)N)c1cc(N)cc(/C(C)=N/NC(=N)N)c1.Cl
- Mice cured (number) (Mus musculus [19]): 10
- Cures/total (Mus musculus [20]): 21
- Cures/total (Mus musculus [3]): 0
- Cures/total (Mus musculus [21]): 10
- Cures/total (Mus musculus [22]): 2
- Cures/total (Mus musculus [23]): 20
- Cures/total (Mus musculus [17]): 0
- Cures/total (Mus musculus [24]): 26
- ED50 (Mus musculus [18]): 2.8 mg/kg
- Cures/total (Mus musculus [25]): 1
- Cures/total (Mus musculus [26]): 19
